Screens (PubChem BioAssay)
Rows were chosen to be rich in hits. Some 1.5% of all compounds tested hit in one or more screens of this group.
DNMT1 inh: inhibitors of human DNMT1; AID 588458; P26358; 0.83% of 360,000 active; DNMT1 molecular beacon, Hinp1I cleavage, fluorescence; inhibition (reported as % activation of signal), % at 10 µM
CASP6 VEID inh: blocks human caspase-6 cleavage activity; purified caspase-6, Z-VEID-R110 cleavage fluorescence; P55212; 0.53% of 350,000 active; inhibition, % at 12.5 µM;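 active means mean inhibition across replicates at least about 35%, with every replicate also reaching that limit, limit read from the data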
NSD2 inh: blocks human histone methyltransferase NSD2; O96028; NSD2 peptide methylation, AlphaScreen, 120 min; inhibition, % at 12.5 µM; 0.54% of 310,000 active; AID 743445
Target sequence (O96028 whole entry, looked up): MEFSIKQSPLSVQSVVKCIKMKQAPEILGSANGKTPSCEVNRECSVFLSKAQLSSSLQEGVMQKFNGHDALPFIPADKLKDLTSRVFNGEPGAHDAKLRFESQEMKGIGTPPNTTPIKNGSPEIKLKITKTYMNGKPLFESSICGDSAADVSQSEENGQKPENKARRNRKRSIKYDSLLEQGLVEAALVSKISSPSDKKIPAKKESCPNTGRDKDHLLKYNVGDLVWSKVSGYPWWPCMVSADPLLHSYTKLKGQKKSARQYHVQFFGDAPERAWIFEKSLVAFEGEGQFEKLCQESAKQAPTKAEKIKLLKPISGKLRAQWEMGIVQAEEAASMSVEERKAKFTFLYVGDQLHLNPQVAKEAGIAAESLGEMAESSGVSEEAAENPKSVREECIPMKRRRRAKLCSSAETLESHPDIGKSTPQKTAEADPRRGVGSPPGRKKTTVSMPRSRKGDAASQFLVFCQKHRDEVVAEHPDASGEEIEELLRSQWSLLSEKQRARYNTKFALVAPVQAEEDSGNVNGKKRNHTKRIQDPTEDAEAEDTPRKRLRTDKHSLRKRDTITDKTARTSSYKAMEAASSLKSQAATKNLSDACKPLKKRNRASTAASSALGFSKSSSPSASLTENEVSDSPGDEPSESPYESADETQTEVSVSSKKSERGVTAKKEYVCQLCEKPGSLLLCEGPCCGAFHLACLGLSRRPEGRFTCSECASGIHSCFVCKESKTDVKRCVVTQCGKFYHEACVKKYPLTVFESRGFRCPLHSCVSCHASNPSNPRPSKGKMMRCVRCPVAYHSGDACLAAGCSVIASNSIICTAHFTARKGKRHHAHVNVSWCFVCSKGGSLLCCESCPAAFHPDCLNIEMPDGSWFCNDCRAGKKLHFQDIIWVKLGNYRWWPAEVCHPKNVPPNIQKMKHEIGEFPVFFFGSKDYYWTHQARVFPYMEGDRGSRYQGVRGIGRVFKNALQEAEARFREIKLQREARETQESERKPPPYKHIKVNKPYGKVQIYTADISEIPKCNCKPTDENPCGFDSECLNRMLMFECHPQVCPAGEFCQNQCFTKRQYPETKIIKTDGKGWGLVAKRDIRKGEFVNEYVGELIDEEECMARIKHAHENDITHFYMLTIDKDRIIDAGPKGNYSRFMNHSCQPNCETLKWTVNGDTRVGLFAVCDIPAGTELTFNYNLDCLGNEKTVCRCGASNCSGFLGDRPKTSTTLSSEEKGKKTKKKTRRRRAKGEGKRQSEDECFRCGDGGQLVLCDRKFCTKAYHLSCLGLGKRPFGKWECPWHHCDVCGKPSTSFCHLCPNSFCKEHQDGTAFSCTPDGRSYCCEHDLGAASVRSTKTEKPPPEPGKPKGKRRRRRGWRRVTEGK
HCV NS3 hel inh: inhibitors of Hepatitis C virus NS3 helicase. NS3 helicase DNA unwinding, Cy5 molecular beacon fluorescence. 0.56% of 290,000 active. inhibition, % at 10.9 µM;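 active means inhibition above the mean of all tested compounds plus 3 SD, set per campaign, cut at about 35% in these data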
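Test system: hepatitis C virus NS3 helicase domain fragment enzyme. Also added: annealed dual-labelled DNA beacon duplex, ATP-started. Timing: 60 min unwinding reaction at 25 °C after ATP addition. Technique: Cy5 fluorescence. Measure: % inhibition of unwinding.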
DNMT1 interf DR: beacon fluorescence artifact, dose response counter-screen; shares compounds with DNMT1 inh; molecular beacon fluorescence, spectral interference counter-screen; IC50, µM; 200 tested, under 10 active; call rule not given here
DNMT1 confirm: confirmation of human DNMT1 inhibitors; shares compounds with DNMT1 inh; DNMT1 molecular beacon HinP1I cleavage, fluorescence; inhibition, % at 10 µM; 8% of 2,300 active; AID 602385;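 active means average inhibition of at least 30% in the single-concentration confirmation test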
Beacon interf: beacon fluorescence artifact counter-screen; shares compounds with DNMT1 inh; DNMT1 molecular beacon spectral interference counterscreen, fluorescence 485/520; activation (fluorescence interference), % at 10 µM; 1% of 2,300 active; AID 602387;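 active means activation of at least 30% at 10 µM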;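 further: DNMT1 catalytic domain with a HinP1I cleavage step and a FAM/dabcyl DNA beacon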
Hits are given with their value; - = inactive; . = not tested or not shown. Unless noted, no stated cut-off is given here; in the data, active means inhibition above about 50%; inactive means the rest.

SMILES	DNMT1 inh	CASP6 VEID inh	NSD2 inh	HCV NS3 hel inh	DNMT1 confirm	Beacon interf	others
O=C(N/N=C/c1coc2ccccc2c1=O)c1cn(-c2ccccc2)nc1-c1ccc(F)cc1	59	.	-	-	-	-
NC(=O)C1CCN(C(=O)C2CCN(S(=O)(=O)c3ccccc3)CC2)CC1	81	-	.	-	-	-
CCn1nnnc1NCc1ccc(N2CCCC2)cc1	82	.	-	-	-	-
O=C(CN1C(=O)/C(=C/c2ccc(Cl)cc2)SC1=S)NC1C=CS(=O)(=O)C1 (stereo not drawn)	65	-	-	-	-	-
O=C(CCn1c(=O)oc2ccccc21)Nc1ccccc1	-	.	-	-	.	.
C[C@@H]1CN([C@@H](C)CO)S(=O)(=O)c2ccc(C3=CCCC3)cc2O[C@@H]1CN(C)Cc1ccccn1	.	-	.	.	.	.
Cc1cccc(OCC(=O)Nc2ccc(N3CCCC3)cc2)c1C	59	.	-	.	-	-	DNMT1 interf DR=-
CC1CCC(NS(=O)(=O)c2ccc(Cl)s2)CC1 (stereo not drawn)	-	-	-	.	.	.
CCOC(=O)C1C(=O)CC(=O)CC1CC(C)SCC (stereo not drawn)	79	.	-	-	-	-
COc1ccc(/C=N\NC(=O)c2ccc(F)cc2)cc1COc1ccccc1C(N)=O	-	-	-	-	.	.
CN(C)C(=O)c1cccc(-c2ccccc2[C@@H]2[C@H](C#N)N(C(=O)C3CCC3)[C@H]2CO)c1	.	-	.	.	.	.
O=C(c1cccc(Cl)c1)N1CCN(Cc2ccc3c(c2)OCO3)CC1	90	-	-	-	-	-
CC1CCC2(CC1)NC(=O)N(CC(=O)N(Cc1ccccc1)C(C)(C)C)C2=O (stereo not drawn)	-	-	-	.	.	.
O=C(CCc1nc2ccccc2c(=O)[nH]1)Nc1nnc(SCc2ccc(F)cc2)s1	64	-	-	.	-	77
NS(=O)(=O)c1ccc(N/N=C/c2cn(-c3ccccc3)nc2-c2cccs2)c([N+](=O)[O-])c1	-	.	-	-	-	-
Cc1ccc(OCC(=O)Nc2ccc(N3CCCC3)cc2)cc1C	67	.	-	-	-	-
Cc1ccc(/C=C/C(=O)O)cc1S(=O)(=O)Nc1ccc(C(=O)O)cc1	67	-	-	-	-	-
COCCNC(=O)C[C@@H]1C[C@H]2c3cc(NC(=O)c4ccc5c(c4)OCO5)ccc3O[C@H]2[C@H](CO)O1	.	-	.	.	.	.
Cc1cccc(N2CCN(C(=O)c3ccc4nc[nH]c4c3)CC2)c1C	-	-	-	-	.	.
O=C1NC(=O)/C(=C/c2cccc3ccccc23)S1	-	-	-	-	.	.
C[C@@H]1CN([C@H](C)CO)C(=O)Cc2cc(NC(=O)Cc3ccccc3)ccc2O[C@@H]1CN(C)C(=O)Nc1ccc2c(c1)OCO2	.	-	.	.	.	.
CCN(CC)CCN1C(=O)c2oc3ccccc3c(=O)c2C1c1cccc(Br)c1 (stereo not drawn)	-	.	-	-	.	.
C=C(C)C(=O)Nc1cccc(C2=NOC3(C2)C[C@@H](C(N)=O)N(C(=O)c2cc([N+](=O)[O-])cc([N+](=O)[O-])c2C)C3)c1 (stereo partly drawn)	96	-	.	.	-	-
Cc1noc(C)c1NC(=O)N(C)C[C@H]1Oc2ccc(NC(=O)CCCN(C)C)cc2CC(=O)N([C@@H](C)CO)C[C@@H]1C	.	-	.	.	.	.
Cc1ccc2nc(NC(=O)C3CCN(S(=O)(=O)c4cc([N+](=O)[O-])ccc4Cl)CC3)sc2c1	60	-	-	-	-	-
SMILES	DNMT1 inh	CASP6 VEID inh	NSD2 inh	HCV NS3 hel inh	DNMT1 confirm	Beacon interf	others
C/C(=N\NC(=O)c1ccccc1O)c1cccc(NC(=O)c2ccccc2)c1	-	-	.	-	.	.
CC(/C=N/n1c(-c2ccncc2)n[nH]c1=S)=C\c1ccco1	83	-	-	-	-	-
CC(=O)N1[C@@H](CO)[C@@H](c2ccccc2)C12CN(C(=O)c1ccccn1)C2	.	-	.	.	.	.
C[C@@H]1CN([C@H](C)CO)C(=O)c2cc(NC(=O)CCC(F)(F)F)ccc2O[C@@H](C)CCCCO[C@H]1CN(C)C(=O)C1CCCCC1	.	-	.	.	.	.
Cc1noc(C)c1S(=O)(=O)Nc1ccc2c(c1)C(=O)N([C@@H](C)CO)C[C@@H](C)[C@H](CN(C)C(=O)C1CCCCC1)OCCCC[C@H](C)O2	.	-	.	.	.	.
COc1ccc(NC(=O)C2Cc3c(-c4cccc(C(N)=O)c4)ccnc3O2)cc1 (stereo not drawn)	55	-	-	.	-	-
CC1(C(=O)Nc2ccc3nc[nH]c3c2)CCN1C(=O)C1(c2ccccc2)CC1 (stereo not drawn)	101	-	-	.	-	-
N#CC(C(=O)Nc1ccc(Cl)c(Cl)c1)=C1Nc2ccccc2N1	65	.	-	-	-	-
COc1cc(/C=C(/C#N)c2nc3ccccc3[nH]2)ccc1OCC(=O)Nc1ccccc1C	52	-	-	-	-	-
O=C(C[C@@H]1CC[C@H](NC(=O)C2CCC2)[C@@H](CO)O1)NCCCN1CCOCC1	.	-	.	.	.	.
CSc1ccccc1NC(=O)c1noc2c1CCC2	81	.	-	-	-	-
CC(C)c1nc2sc3c(SCC(=O)NCc4ccco4)ncnc3c2c2c1CCC2	83	.	-	-	-	-
S=c1[nH]nc(-c2ccncc2)n1/N=C/c1cn(-c2ccccc2)nc1-c1ccc(Cl)cc1	75	-	-	-	-	-
Cc1onc(-c2ccccc2Cl)c1C(=O)NCc1ccco1	63	-	-	-	-	-
CCOC(=O)CCCCC(=O)NC(CO)C(=O)NC (stereo not drawn)	59	.	-	-	-	-
C[C@H]1COC2=C1C(=O)C(=O)c1c2ccc2c1CCCC2(C)C	-	.	.	-	.	.
O=C(N[C@H](Cc1ccccc1)C(=O)N1CCN(C(=O)N2CCCCC2)CC1)[C@H]1O[C@@H](n2ccc(=O)[nH]c2=O)[C@H](O)[C@@H]1O	.	-	.	.	.	.
COc1ccc2c3c(n(C)c2c1)[C@H](CO)N(Cc1cccc(Cl)c1)CC31CCN(C(C)=O)CC1	.	-	.	.	.	.
CCOC(=O)C1=C(C)N=c2s/c(=C/c3ccc(OCC(=O)O)c(OC)c3)c(=O)n2C1c1ccc(Cl)cc1 (stereo not drawn)	58	-	-	.	59	-	DNMT1 interf DR=-
COc1ccc(CN(C)C[C@H]2Oc3ccc(NC(=O)Cc4ccccc4)cc3CC(=O)N([C@H](C)CO)C[C@H]2C)cc1	.	-	.	.	.	.
O=C(Nc1ccc(N2CCCC2)cc1)c1ccccc1[N+](=O)[O-]	70	-	-	-	-	-
O=C(Nc1ccc(N2CCCC2)cc1)c1cc(Br)ccc1Cl	50	-	-	-	-	-
O=C(/C=C/c1ccco1)c1ccc(NC(=O)C23CC4CC(CC(C4)C2)C3)cc1	72	-	-	-	-	-
COc1cc(N(C(C)=O)c2ccc(O)cc2)c2ncccc2c1	-	-	-	.	.	.
